Compound activity (PubChem)
A selection: hits, their analogues and other compounds. The true share with any hit is near 2.5%.
NadD block – inhibitors of S. aureus NadD, primary screen, biochemical, colorimetric, uHTS. Nicotinate-nucleotide adenylyltransferase NadD (Staphylococcus aureus N315). actives 0.78% (n = 360,000). inhibition, % at 20 µM. purified NadD enzyme, colorimetric absorbance read-out; in the data active = inhibition above about 26%
MsrA act – bovine MsrA enzyme activators, primary screen, biochemical, absorbance, HTS | purified bovine MsrA, absorbance read-out | actives 0.3% (n = 360,000) | AID 602163, 2012 | activation, % at 10.6 µM; in the data active = activation above about 7.5%
NR2E3 ag-1 – NR2E3 agonists in two-hybrid cells, primary screen, cell-based, luminescence, CHO-S, Gal4-NCOR/VP16-NR2E3 | Photoreceptor-specific nuclear receptor (Homo sapiens), Q9Y5X4 | inhibition of corepressor binding, % at 3.98 µM | luciferase | actives 0.35% (n = 360,000);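 active = inhibition above the mean of all tested compounds plus 3 SD, cut at about 70% in these data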;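 also: higher means lower luciferase signal from less NR2E3 corepressor binding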
GalR3 antag – GalR3 antagonists in HEK293 cells, primary screen, cell-based, fluorescence readout; HEK293 GalR3-CNG cAMP membrane potential fluorescence; galR3 body fused to GalR1 C-terminus; inhibition, % at 3 µM; actives 0.44% (n = 360,000); AID 651719, 2012;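 active = inhibition above the screen-wide average plus 3 SD, cut at about 13% in these data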;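 also: forskolin and galanin both at EC90 stimulate the cells; cAMP rise reported by CNG channel membrane potential dye signal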
Target sequence (O60755 1-299 limits assumed): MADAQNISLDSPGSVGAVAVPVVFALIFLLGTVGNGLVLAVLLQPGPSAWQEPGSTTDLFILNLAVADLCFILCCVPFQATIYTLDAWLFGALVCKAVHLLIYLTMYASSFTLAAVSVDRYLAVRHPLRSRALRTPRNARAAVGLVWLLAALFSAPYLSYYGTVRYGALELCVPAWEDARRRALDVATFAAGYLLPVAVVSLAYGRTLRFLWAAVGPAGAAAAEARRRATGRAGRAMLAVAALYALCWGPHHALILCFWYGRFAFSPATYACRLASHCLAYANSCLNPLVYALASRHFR
NR2E3 ag-2 – inhibitors of NR2E3-RetCOR corepressor binding, primary screen, NR2E3 agonist project, biochemical, TR-FRET, GST-NR2E3, biotin-RetCOR | Photoreceptor-specific nuclear receptor (Homo sapiens), Q9Y5X4 | 1536-well | inhibition of corepressor binding, % at 4.78 µM | actives 0.12% (n = 320,000) | AID 2300, 2010;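 active = percent inhibition above the cutoff of mean plus 3 SD of all tested compounds, set per screening campaign, cut at about 20% in these data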
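System: GST-NR2E3 and biotin-RetCOR proteins; probe or stimulus: 7 nM biotin-RetCOR; doses: compound at 4.8 µM, single dose; schedule: Compound–protein incubation for 5 h at 4 °C; detection: time-resolved FRET; read-out: percent inhibition; controls: biotin wells as high control, 0.6% DMSO wells as low control; format: 1536-well plates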
MsrA inhibitor – bovine MsrA enzyme inhibitors, primary screen, biochemical, absorbance, HTS | Methionine sulfoxide reductase A (Bos taurus) | purified bovine MsrA, absorbance read-out | inhibition, % at 15.5 µM | actives 0.75% (n = 360,000); in the data active = inhibition above about 4.5%
Numbers stand for hits; – = inactive; · = no result given.

SMILES | NadD block | MsrA act | NR2E3 ag-1 | GalR3 antag | NR2E3 ag-2 | MsrA inhibitor
Cc1cccc2cc3c(N)c(C#N)sc3nc12 | – | – | – | – | – | –
C#CCOCCOCCOCCNc1nc(N2CCN(C(=O)CCCCCCCCCCNC(=O)[C@H](CO)n3cc(CCCSC)nn3)CC2)nc(N2CCN(C(=O)CCCCCCCCCCNC(=O)[C@H](CCCN=C(N)N)n3cc(C[C@@H](C)CC)nn3)CC2)n1 | 62 | – | – | · | – | ·
COc1ccccc1NS(=O)(=O)c1ccc(-c2cnc(C3CC3)o2)cc1 | – | – | – | – | – | –
Cc1ccc2oc(-c3cccc(NC(=S)NC(=O)c4cccs4)c3)nc2c1 | – | – | – | – | – | –
CCC1=NN2C(=N)/C(=C/c3ccc(OS(=O)(=O)c4ccccc4)cc3)C(=O)N=C2S1 | 34 | – | – | · | – | ·
Cc1ccc(C(=O)C2=C(O)C(=O)N(Cc3cccnc3)C2c2cccc([N+](=O)[O-])c2)o1 (stereo unspecified) | – | – | – | – | – | –
CCC(=O)OC1(C)C(=O)C2=COC(c3ccc(OC)cc3)=CC2=C(Br)C1=O (stereo unspecified) | – | 10 | – | – | – | –
CC(CCC(C)C(C)(C)C)[C@@H]1CC[C@H]2C3C[C@H](OS(O)(=S)=S)[C@H]4C[C@H](OS(O)(=S)=S)[C@@H](OS(O)(=S)=S)C[C@]4(C)[C@H]3CC[C@]12C (stereo partly specified) (tested in a mixture with another compound) | 53 | – | 75 | · | · | ·
O=C(O)CCC1c2cc3c4cc2OC2Oc5cc6c(cc51)C(CCC(=O)O)c1cc5c7cc1OC(O6)c1cc6cc(c1)Oc1cc(cc(C(=O)O)c1)Oc1cc8cc(c1)C(Oc1cc(c(cc1C5CCC(=O)O)C3CCC(=O)O)OC(O4)c1cc(cc(c1)Oc1cc(cc(C(=O)O)c1)O8)Oc1cc(cc(C(=O)O)c1)Oc1cc(cc2c1)Oc1cc(cc(C(=O)O)c1)O6)O7 (stereo unspecified) | · | · | · | · | 21 | ·
CC(C)c1cc(N=NC(N)=O)cc(C(C)C)c1O | – | – | – | – | – | 4.6
CC(OC(=O)c1nsc(Cl)c1Cl)C(=O)NCc1cccs1 (stereo unspecified) | – | – | – | – | – | –
c1ccc(-c2c[n+]3c(n2-c2ccccc2)CCC3)cc1 | – | – | – | – | – | –
Cc1nccn1S(=O)(=O)c1ccc(Br)cc1Br | – | – | – | – | – | 5.5
CN1CCN(C2=C(NS(=O)(=O)c3ccccc3)C(=O)c3ccccc3C2=O)CC1 | – | 15 | – | · | – | ·
CC(=O)N1CCCc2cc(S(=O)(=O)Nc3cccc(C)c3C)ccc21 | – | – | – | – | – | –
COc1cccc(C(=O)Oc2ccc(/C=N/Nc3ccc(C(=O)O)cc3)cc2OC)c1 | – | – | – | – | – | 4.6
COc1ccc(/C=N/OC/C(O)=C(\C#N)c2nc3ccccc3[nH]2)cc1 | – | – | – | – | – | –
Cc1c(C(=O)O)cccc1-n1c(C)cc(/C=N/NC(=O)c2cc3ccccc3o2)c1C | – | – | – | – | – | 4.6
CNC(=S)N(CCc1c(C)[nH]c2ccccc12)Cc1cc(OC)c(OC)c(OC)c1 | – | – | – | – | – | –
C#CCOCCOCCOCCNc1nc(N2CCN(C(=O)CCCCCCCCCCNC(=O)Cn3cc(C[C@@H](C)O)nn3)CC2)nc(N2CCN(C(=O)CCCCCCCCCCNC(=O)[C@H](CCCN=C(N)N)n3cc(C[C@@H](C)CC)nn3)CC2)n1 | 38 | – | – | · | – | ·
Oc1ccc(/C=N/Nc2cc(N3CCCC3)nc(N3CCCC3)n2)cc1O | 36 | – | – | – | – | –
CC(=O)Nc1ccc(NC(C)=O)c(NC2OCC(O)C(O)C2O)c1 (stereo unspecified) | – | – | – | – | – | –
N=C1/C(=C/c2ccc(-c3cccc(C(=O)O)c3)o2)C(=O)N=C2SC=C(c3ccccc3)N12 | 61 | – | – | – | – | –
COc1ccc(/C=N/N=C2/NC(=O)C(CC(=O)NC(C)C)S2)cc1 (stereo unspecified) | – | – | – | – | – | –
CCN(CC)c1ncnc2sc3c(c12)CCC3 | – | – | – | – | – | –
SMILES | NadD block | MsrA act | NR2E3 ag-1 | GalR3 antag | NR2E3 ag-2 | MsrA inhibitor
CCCN1C(=O)c2cc(C(=O)Nc3ccc(OC)c(OC)c3)ccc2C1Nc1ccc(OC)c(OC)c1 (stereo unspecified) | – | – | – | – | – | –
CC1COc2c(N3CCN(C)CC3)c(F)cc3c(=O)c(C(=O)O)cn1c23 (stereo unspecified) | – | 8.8 | – | – | – | –
C=CCOc1ccc(S(C)(=O)=O)cc1 | – | – | – | – | – | –
Cc1ccc(NS(=O)(=O)c2cc(C(=O)NCCCN(C)C)ccc2Cl)cc1Cl | – | – | – | – | · | –
CC(=O)NC(CC(=O)NCCN1C(=O)S/C(=C\c2ccccc2)C1=O)c1ccccc1 (stereo unspecified) | – | – | – | – | – | 4.6
COc1cc2c(cc1OC)CN(C(=O)CN1C(=O)NC3(CCCCC3C)C1=O)CC2 (stereo unspecified) | – | – | – | – | · | –
